Tests used:
Mus musculus [1] = test: Compound was tested for inhibition of arachidonic acid induced mouse ear edema at 2 mg of dose; I=Insoluble; type: functional, organism-based
Method in brief: (§1)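 Mouse ear edema induced by arachidonic acid (dissolved in acetone at 100 mg/mL). Test agent is applied topically in acetone, 2 mg/0.02 mL per total dose, 60 min before arachidonic acid. Ear edema is read 1 h later as the weight gain of an 8-mm-diameter ear plug. It is compared with acetone-only and arachidonic acid-only controls run in the same experiment. n = 8 per group; percent inhibition is reported as mean.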

[2] = Statistical significance, p values as compared to positive control by students t-test; I=Insoluble; type: ADME
Method in brief: (§2)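 Same arachidonic acid ear-edema model: 2 mg total topical dose in acetone, given 60 min before arachidonic acid, with 8 animals per group. Edema is measured by ear plug weight 1 h after arachidonic acid. p values come from Student's t-test against the concurrent arachidonic acid positive control. Thresholds are given as + (≤0.05) and so on.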

[3] = Partition coefficient (logP); type: physicochemical; conditions: octanol/water
Method in brief: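 Lipophilicity (log P) measured by 1-octanol-coated reversed-phase HPLC. The mobile phase is pH 7.4 PBS saturated with 1-octanol, run on RP-18 or C-18 packing. A second system is linked to the first through overlapping series. For the most lipophilic analogues that could not be detected, log P is calculated from Free-Wilson-derived substituent constants assuming additivity.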

Mus musculus [4] = test: Compound was tested for inhibition of arachidonic acid induced mouse ear edema at 2 mg of dose; type: functional; method in brief: as §1
[5] = Statistical significance, p values as compared to positive control by students t-test; type: ADME; method in brief: as §2

| Significance [2] | logP [3] | Significance [5] | Compound | inhibition (Mus musculus [1]) | Inhibition (Mus musculus [4]) [%] |
| --- | --- | --- | --- | --- | --- |
| Insoluble | 7.9 | – | O=C(Oc1c(Oc2ccccc2)c(Oc2ccccc2)c(OC(=O)c2ccccc2)c2ccccc12)c1ccccc1 | Insoluble | – |
| Insoluble | 4.8 | – | CC(=O)Oc1c(Oc2ccccc2)c(Oc2ccccc2)c(OC(C)=O)c2ccccc12 | Insoluble | – |
| – | 3.26 | <= 0.001 | COc1c(OC)c(OC(C)=O)c2cc(Cl)ccc2c1OC(C)=O [LONAPALENE] | – | 54 |
| Insoluble | 7.8 | – | CC(C)(C)C(=O)Oc1c(Oc2ccccc2)c(Oc2ccccc2)c(OC(=O)C(C)(C)C)c2ccccc12 | Insoluble | – |

Reference: ChEMBL document CHEMBL1123347, “Topical nonsteroidal antipsoriatic agents. 1. 1,2,3,4-Tetraoxygenated naphthalene derivatives” (J Med Chem, 1986)
